The subject of one data set is 661W. In words: Increase in number of mouse 661W cells at 10 to 50 uM after 24 hrs by MTT assay relative to vehicle control. In kind it is functional, cell-based. In outline: (§1)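 About 3000 NTM5 trabecular meshwork cells or transformed 661 W photoreceptor cells seeded per well, exposed to 10, 50 or 100 μM for 24 h; vehicle DMEM/DMSO (1 mL/10 μL). Viability by MTT-type kit (tetrazolium reduced to formazan), absorbance 490 nm; eight biological replicates.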
For orientation: Tetrazolium dyes change colour on reduction, which living cells bring about.

Data set [1] can be described thus: Half life of compound in 0.5 M phosphate buffer at pH 7.4 at 25 degC by LC/MS analysis. As to conditions: for t1/2: buffer; for half-life: phosphate buffer. In kind it is physicochemical.
A short description of data set [2]: Half life of compound in 0.5 M phosphate buffer at pH 6.5 at 25 degC by LC/MS analysis. Format: physicochemical. The following applies: for t1/2: buffer; for half-life: phosphate buffer.
The nature of data set [3]: Upregulation of SOD in H2O2-induced mouse 661W cells at 50 to 100 uM by Cayman's superoxide dismutase assay. In kind it is functional. In outline:
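SOD activity in 661 W cells treated with test agent in combination with H2O2, vehicle DMEM plus DMSO; commercial kit detecting superoxide generated by xanthine oxidase/hypoxanthine with a tetrazolium salt, per manufacturer's instructions.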

Data set [4] is described as follows: Cytotoxicity against human NTM5 cells assessed as cell viability at 100 uM after 24 hrs by MTT assay. Format: cell-based. The gist of the method: as §1
A short description of data set [5]: Cytotoxicity against mouse 661W cells assessed as cell viability at 100 uM after 24 hrs by MTT assay. In kind it is cell-based. The gist of the method:
as §1

A short description of data set [6]: Induction of nitric oxide release in 50 mM phosphate buffer at pH 7.4 after 10 mins by Greiss assay. Format: physicochemical. As to conditions: pH 7.4, 10 min.
The nature of data set [7]: Neuroprotective effect against H2O2-induced oxidative stress in mouse 661W cells assessed as cell viability at 50 to 100 uM by MTT assay relative to control. Format: functional, cell-based.
For a further data set, the system named is Rhesus monkey. In words: Suppression of elevated intraocular pressure in lasered monkey eye at 150 ug at 6 hrs. In kind it is functional, Macaca mulatta.

Active and inactive are the calls of the source. The rule behind the calls is not given here.

What is called half-life is how long it takes for the measured level to halve.

For `CC1(C)CC(O)CC(C)(C)N1[O]`, the result in the data set on 661W was inactive.
For the compound `CC(OC(=O)[N-]c1c[n+](C2CC(C)(C)N(O)C(C)(C)C2)no1)OC(=O)C(C)(C)C` (stereo not given), the results for the t1/2 in data set [1] and in data set [2] were 9.1 months and 15.3 months, respectively.
The matching figures for `CC(OC(=O)[N-]c1c[n+](N2CCOCC2)no1)OC(=O)C(C)(C)C` (stereo not given): 9 months and 18 months.
Take `[NH-]c1c[n+](N2CCOCC2)no1`: the outcome (in the data set with 661W; in data set [3]) was inactive.
With `CC1(C)CC([n+]2cc([NH-])on2)CC(C)(C)N1O.Cl`, the half-life in data set [1] and in [2] was < 24 h in each case. The Activity entry in data set [4] was “Non-toxic”; in [5], “Non-toxic”; in [6] it was “Active”. In addition, the result (with 661W; in [3]; in data set [7]) was Active.
With `CC1(C)CC(O[N+](=O)[O-])CC(C)(C)N1O`, the Activity in the data set on Rhesus monkey stood at 20%.
In turn, `O=[N+]([O-])OCC(CO[N+](=O)[O-])O[N+](=O)[O-]` [NITROGLYCERIN] had an Activity in the data set on Rhesus monkey of 13%.
Regarding `N=c1c[n+](N2CCOCC2)[n-]o1` [LINSIDOMINE], the half-life in data set [1] and in data set [2] was < 24 h each time. In addition, the result in [6] was Active.
